RTF Ca sens act – cardiac RTF calcium sensitization | 340,000 compounds, 0.24% hits | IANBD-labeled TnC RTF fluorescence at EC20 calcium; 0% EC20 calcium, 100% full calcium | activation, % at 7.2 µM;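 active = activation above the mean over all tested compounds plus 3 SD, cut at about 30% in these data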;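 note: rise in fluorescence read as greater calcium sensitivity of cardiac thin filaments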
Tn7 DDE FP – inhibitors of Tn7 peptide binding to human fibrin DD(E). AID 720508. P02675. 370,000 compounds, 0.13% hits. FP displacement of FITC-Tn7 peptide from fibrin DD(E); 0% = median of compound wells per plate. inhibition, % at 8.3 µM;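 active = inhibition above the mean of compounds falling within the control limits plus 3 SD of them, cut at about 14% in these data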;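 note: 0% = plate median of compound wells and 100% = 10 µM Aha-Tn7 peptide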
Target sequence (P02675 whole entry, looked up): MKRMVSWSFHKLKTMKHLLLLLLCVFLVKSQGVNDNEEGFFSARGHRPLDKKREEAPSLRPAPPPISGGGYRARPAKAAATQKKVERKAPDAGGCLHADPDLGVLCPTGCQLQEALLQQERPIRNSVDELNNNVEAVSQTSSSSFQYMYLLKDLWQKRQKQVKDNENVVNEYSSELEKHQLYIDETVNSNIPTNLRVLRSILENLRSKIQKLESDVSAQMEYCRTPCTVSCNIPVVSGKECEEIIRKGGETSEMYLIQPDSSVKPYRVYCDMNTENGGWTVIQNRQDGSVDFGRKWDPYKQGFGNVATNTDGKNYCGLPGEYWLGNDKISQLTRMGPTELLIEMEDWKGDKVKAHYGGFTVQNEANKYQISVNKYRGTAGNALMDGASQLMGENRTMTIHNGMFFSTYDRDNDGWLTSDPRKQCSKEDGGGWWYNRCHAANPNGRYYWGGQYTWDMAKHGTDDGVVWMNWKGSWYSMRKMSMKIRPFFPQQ
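assay system = human clot-derived fibrin DD(E) complex | quantity = Fibrin-DD(E) at 2 µM final | timing = 10 min preincubation, 3 h with tracer, room temperature | signal = fluorescence polarization | measure = percent inhibition | benchmarks = high control wells with 10 µM unlabelled Aha-Tn7 peptide (full inhibition) | replicates = singlicate testing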
Cardiac RTF inh – cardiac RTF calcium desensitization; 340,000 compounds, 0.12% hits; inhibition, % at 7.15 µM; IANBD-labeled cardiac RTF, Ca2+ fluorescence; P19429+P45379; AID 493244;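 active = inhibition above the mean inhibition of all tested compounds plus 3 SD, cut at about 17% in these data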;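 note: assay run at fixed EC70 calcium of 1.6 mM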
CRFR2-BP ag – agonists of human CRF-binding protein/CRF-R2 receptor complex; activation, % at 13.2 µM; 350,000 compounds, 0.46% hits; HEK293 CRF-R2/CRF-BP, calcium dye fluorescence (FLIPR); percent of saturating CRF peptide response;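 active = activation of at least 50%, plus an integration ratio under a set limit after plate pattern correction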;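 note: plate controls were neutral control wells without compound for no effect and CRF at EC100 for full effect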
DDE Tn6 FP inh – DD(E)-Tn6 binding inhibition, primary FP screen. Fibrin DD(E) TRITC-Tn6 fluorescence polarization displacement. P02675. inhibition, % at 8.3 µM. 370,000 compounds, 0.21% hits. AID 720509;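 active = inhibition above a per-campaign cutoff: mean of compounds within control limits plus 3 SD, cut at about 15% in these data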;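 note: 0% = median of all compound wells on the plate and 100% = blocking peptide control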
CRFBP-R2 block – antagonists of CRF-binding protein/CRF-R2 receptor complex | 350,000 compounds, 0.59% hits | HEK293 CRF-R2/CRF-BP, CRF-induced calcium fluorescence | inhibition, % at 11.8 µM | AID 588475;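 active = inhibition of the ligand-induced calcium signal above about 50% at the single tested concentration, limit read from the data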
Numbers without * were called inactive; i = inactive; . = no result shown. Rows were chosen to be rich in hits. Some 1.4% of all compounds tested hit in one or more screens of this group.

SMILES	RTF Ca sens act	Tn7 DDE FP	Cardiac RTF inh	CRFR2-BP ag	DDE Tn6 FP inh	CRFBP-R2 block
COc1cc(/C=N/NP(=S)(c2ccccc2)c2ccccc2)ccc1O	0	-7	-6	-1	1	-17
Cc1ccc2nc(-c3ccc(CN4CCC(n5c(=O)[nH]c6cc(Cl)ccc65)CC4)cc3)c(-c3ccccc3)nc2c1	.	5	.	.	-9	.
CC[C@@H]1C[C@H]2CC[C@H](O2)[C@H](C)C(=O)O[C@@H](C)C[C@@H]2CC[C@@H](O2)[C@@H](C)C(=O)O[C@H](C)C[C@H]2CC[C@H](O2)[C@H](C)C(=O)O[C@@H](C)C[C@@H]2CC[C@@H](O2)[C@@H](C)C(=O)O1	.	5	.	.	-7	.
COc1ccccc1C(=O)Nc1ccc2c(c1)CC1(C(=O)N(C)C(=O)N(C)C1=O)C1CCCN21 (stereo not drawn)	-3	-2	-2	182*	4	-106
O=C(NCCN1CCC2(CC1)C(=O)NCN2c1ccccc1)c1cccc2c1-c1ccccc1C2=O	.	7	.	.	-3	.
CCN(CC)c1ccc(N=Cc2c(O)n(CCC3=CCCCC3)c(=O)[nH]c2=O)cc1	5	-1	-10	115*	-6	-132
Nc1ccccc1Cl	-6	0	-5	-1	-3	11
COc1ccc(CN2C(=O)NC(=O)/C(=C/c3ccoc3)C2=O)cc1	20	-23	-62	10	-5	51*
[N-]=[N+]=CC(=O)OC[C@H](N)C(=O)O	7	-3	4	-1	-12	14
c1ccc2c(c1)[nH]c1cnccc12	-3	-9	5	-2	1	10
Oc1ccc(/C=N/NP(=S)(c2ccccc2)c2ccccc2)cc1	-3	-2	10	-1	-4	52*
CCc1ccccc1N1C(=O)NC(=O)/C(=C\c2cc(C)n(C)c2C)C1=O	-6	-6	8	-1	8	11
Nc1cccc2c1Cc1cc([N+](=O)[O-])ccc1-2	-4	5	-3	62*	4	-86
CC1CCCC(C2(O)C(=O)Nc3ccccc32)C1=O (stereo not drawn)	-3	5	-7	0	7	-9
NN=C(N)N	6	4	6	-1	-1	24
N=C1c2ccccc2CN1c1cccc([N+](=O)[O-])c1	9	-7	-11	1	-3	-3
O=C1NC(=O)N(Cc2ccccc2)C(=O)/C1=C\N1CCCc2ccccc21	36*	5	-62	10	7	3
Cc1ccc(C(O)P(=O)(Oc2ccccc2)Oc2ccccc2)cc1 (stereo not drawn)	5	3	-3	-2	6	-2
CN1/C(=C\C=C2C(=O)NC(=S)NC2=O)C(C)(C)c2ccccc21	433*	-31	i	215*	1	-177
O=C1NC(=S)SC1=Cc1ccc(N(CCCl)CCCl)cc1	94*	-7	-76	88*	5	-100
Cc1cc2c(C(F)(F)F)cc(=O)oc2c2c1NCCC2	63*	5	-105	178*	6	-214
O=C1NC(=O)N(c2ccc3c(c2)OCO3)C(=O)/C1=C\c1ccc(N2CCCCC2)o1	50*	-1	-88	73*	1	-38
NC(Cc1ccc(O)cc1)C(=O)NN=Cc1ccc(N(CCCl)CCCl)cc1 (stereo not drawn)	3	3	-1	1	2	60*
CCC1(CC)C(=O)N(Cc2ccccc2)C(=O)N(Cc2ccccc2)C1=O	-6	.	-4	10	.	87*
OC12CCCCC1C(c1ccccc1)NCC2 (stereo not drawn)	210*	-6	3	2	3	-24
SMILES	RTF Ca sens act	Tn7 DDE FP	Cardiac RTF inh	CRFR2-BP ag	DDE Tn6 FP inh	CRFBP-R2 block
N#CC(C#N)=Cc1ccc(-c2ccccc2F)o1	36*	0	-36	35	5	-54
C=C(C)[C@@]12OC3(c4ccccc4)O[C@@H]1C1[C@@H]4O[C@]4(CO)[C@@H](O)[C@]4(O)C(=O)C(C)=C[C@H]4[C@@]1(O3)[C@H](C)[C@H]2OC(=O)/C=C/C=C/c1ccccc1 (stereo partly drawn)	3	.	-1	2	.	111*
O=C1NC(=S)NC(=O)C1=Cc1cccc2cc3ccccc3cc12	6	-5	-6	1	7	1
Oc1cc(Cl)c(Cl)c(Cl)c1	-2	1	-1	20	-4	55*
Cc1ccc(OC(=O)N(C)C[C@@H]2OCc3cnnn3CCCC(=O)N([C@@H](C)CO)C[C@@H]2C)cc1	.	10	.	2	8	60*
COc1cc2c(cc1OC)CC[N+](C)=C2	1	-3	-2	0	3	2
CN(C)P(=NC(=S)c1cccn1C)(N(C)C)N(C)C	7	0	-13	2	-6	-5
COc1ccc(-n2c(O)c(C=Nc3c(C)n(C)n(-c4ccccc4)c3=O)c(=O)[nH]c2=O)cc1	-4	4	6	0	17*	8
CCC(C)c1ccc(N2C(=O)NC(=O)/C(=C/c3cccn3CCOc3ccc(C)cc3)C2=O)cc1 (stereo not drawn)	1	-1	-12	60*	-6	-91
Cc1ccc(N2C(=O)NC(=O)/C(=C\c3cccn3C(C)(C)C)C2=O)cc1	-2	5	3	2	5	-17
CC(C)(C)c1cc(C=C(C#N)C#N)cc(C(C)(C)C)c1O	2	1	9	53*	2	35
O=c1[nH]c2ccccc2n1C1CCN(C(CCc2ccccc2)c2nnnn2C2CCCC2)CC1 (stereo not drawn)	.	3	.	.	9	.
Cc1cccc(C)c1-n1nnnc1C(c1ccccc1OC(F)(F)F)N1CCC(n2c(=O)[nH]c3ccccc32)CC1 (stereo not drawn)	.	6	.	.	2	.
Cc1cccc(C(=O)Nc2ccc3c(c2)CC2(C(=O)N(C)C(=O)N(C)C2=O)C2CCCN32)c1 (stereo not drawn)	-4	.	1	8	.	-5
CN(C)P(=O)(NC(=O)c1cccn1C)N(C)C	15	-3	-20	4	2	107*
C=CCN1CCC2(C)c3cc(O)ccc3CC1C2C (stereo not drawn)	0	-5	11	63*	-2	-68
O=S(=O)(c1ccc2ccccc2c1)N1Cc2cc(Br)ccc2-n2nncc2C1	.	-6	.	.	2	.
CN1C(=O)C(=Cc2ccc(N3CCCCCC3)o2)C(=O)N(C)C1=S	58*	-3	-15	99*	2	-82
CCCCn1c(O)c(C(=O)/C=C/c2c[nH]c3ccccc23)c(=O)[nH]c1=O	67*	-5	-28	130*	3	-100

Assay outcomes as filed in PubChem.
